The assay addresses Wee1-like protein kinase (Homo sapiens) (UniProt P30291). Put plainly: Wee1 degradation inhibitors in HeLa reporter cells – cell-based, Wee1-luciferase fusion, luminescence, powder samples, late-stage follow-up (AID 463169). Conditions: luminescence stabilization, at 0.1 µM, hits give high values. Put shortly:
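Test system: HeLa cells transiently transfected with Wee1-luciferase fusion plasmid; Compound: single nominal dose of 100 nM (0.1 µM); Times: transfection 48 h before assay, compound exposure 20 h at 37 °C; Technique: luminescence read after luciferase detection reagent addition; Read-out: mean fold change versus DMSO vehicle; Benchmarks: DMSO-treated cells; Repeats: four replicates.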

Sequence of Wee1-like protein kinase (Homo sapiens) (P30291 whole entry K328M, the tested form may be a part): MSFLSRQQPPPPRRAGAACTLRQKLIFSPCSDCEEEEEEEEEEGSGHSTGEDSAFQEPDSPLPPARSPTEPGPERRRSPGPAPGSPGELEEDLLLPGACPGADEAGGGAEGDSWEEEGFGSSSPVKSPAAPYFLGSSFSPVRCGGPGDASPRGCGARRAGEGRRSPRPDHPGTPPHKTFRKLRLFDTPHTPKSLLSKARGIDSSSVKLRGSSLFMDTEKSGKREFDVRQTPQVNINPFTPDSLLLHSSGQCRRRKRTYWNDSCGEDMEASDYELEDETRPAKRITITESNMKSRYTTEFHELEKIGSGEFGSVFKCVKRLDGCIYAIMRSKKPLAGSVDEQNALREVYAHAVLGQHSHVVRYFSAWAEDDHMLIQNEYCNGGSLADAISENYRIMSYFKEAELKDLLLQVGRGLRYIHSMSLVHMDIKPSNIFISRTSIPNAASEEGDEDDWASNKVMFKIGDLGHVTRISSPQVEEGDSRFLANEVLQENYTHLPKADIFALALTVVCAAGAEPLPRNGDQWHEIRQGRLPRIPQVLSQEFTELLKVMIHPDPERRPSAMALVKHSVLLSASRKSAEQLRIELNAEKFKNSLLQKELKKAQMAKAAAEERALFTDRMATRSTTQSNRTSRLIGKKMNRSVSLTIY

With `O=[N+]([O-])c1cccc2[nH]c(CNc3nc(N4CCOCC4)nc4c3ncn4-c3ccsc3)nc12`, the fold change is 23.3.

As for `c1ccc2[nH]c(CNc3nc(N4CCOCC4)nc4c3ncn4-c3ccsc3)nc2c1`, the fold change is 12.9.

The values above are taken from PubChem BioAssay AID463169 (The Scripps Research Institute Molecular Screening Center, 2010).
